According to ChEMBL document CHEMBL1156631 (J Med Chem, 2008):
Converted amounts (≈) assume the structure as drawn.

Tests used:
Cannabinoid receptor 1 [1] = target: T1, Cannabinoid receptor 1 (Homo sapiens, UniProt P21554); experiment: Agonist activity at human recombinant CB1 receptor expressed in CHO-K1 cells assessed as inhibition of forskolin-stimulated intracellular cAMP level; assay type: functional, cell-based
How it was run: (§1)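 CHO-K1 cells stably expressing human or rat CB1 or CB2 were used. Compounds were diluted from DMSO into HBSS/HEPES/BSA buffer containing 60 µM forskolin, then combined with 5000 cells/well plus Alexa647 anti-cAMP antibody, 1 h at room temperature. A biotinylated-cAMP detection mix was added for another 1 h.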

[2] = Solubility in simulated intestinal fluid; assay type: physicochemical; details: read-out: Stability
Cannabinoid receptor 1 [3] = target: T1, Cannabinoid receptor 1; experiment: Agonist activity at human CB1 receptor expressed in Sf9 cells by GTP-europium binding assay
How it was run: (§2)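 Membranes were from Sf9 insect cells cotransfected with CB1 or CB2 plus Gαi3 (Bmax 1.7 pmol/mL). Compound (0.01 nM–10 µM, 1% DMSO final) was added to buffer with Hepes, BSA, 10 mM MgCl2, 150 mM NaCl, 5 µM GDP, 10 nM GTP-europium, saponin and membranes (CB1 4.5 µg/well, CB2 14 µg/well). 100% efficacy was set by 3 µM reference agonist.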

[4] = (§3) AUC in rat at 10 mg/kg, po; assay type: ADME, organism-based, Plasma; parameters: dose 10 mg/kg, route oral; details: plasma
[5] = Half life in rat at 10 mg/kg, po; assay type: ADME, organism-based; parameters: dose 10 mg/kg, route oral; details: in vivo
[6] = (§4) Oral bioavailability in rat at 10 mg/kg; assay type: ADME, organism-based; details: in vivo
Cannabinoid receptor 2 [7] = target: T2, Cannabinoid receptor 2 (Homo sapiens, UniProt P34972); experiment: Agonist activity at human recombinant CB2 receptor expressed in CHO-K1 cells assessed as inhibition of forskolin-stimulated intracellular cAMP level; assay type: functional, cell-based; how it was run: as §1
T2 sequence (P34972 whole entry): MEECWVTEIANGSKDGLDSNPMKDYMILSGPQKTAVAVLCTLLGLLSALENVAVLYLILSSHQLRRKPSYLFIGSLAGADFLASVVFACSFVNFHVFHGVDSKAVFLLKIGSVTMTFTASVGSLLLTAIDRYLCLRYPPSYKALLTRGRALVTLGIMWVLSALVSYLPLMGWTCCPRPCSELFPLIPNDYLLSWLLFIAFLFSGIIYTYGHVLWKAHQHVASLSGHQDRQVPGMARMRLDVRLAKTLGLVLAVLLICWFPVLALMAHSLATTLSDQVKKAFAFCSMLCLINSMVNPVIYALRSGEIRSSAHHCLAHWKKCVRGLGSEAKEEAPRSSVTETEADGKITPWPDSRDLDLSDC

[8] = Cmax in rat at 10 mg/kg, po; assay type: ADME, organism-based; parameters: dose 10 mg/kg, route oral; details: in vivo
Cannabinoid receptor 2 [9] = target: T2, Cannabinoid receptor 2; experiment: Agonist activity at human recombinant CB2 receptor expressed in Sf9 cells by GTP-europium binding assay; how it was run: as §2
[10] = target: T3, Cannabinoid receptor 2 (Rattus norvegicus) (UniProt Q9QZN9); experiment: Agonist activity at rat recombinant CB2 receptor expressed in CHO-K1 cells assessed as inhibition of forskolin-stimulated intracellular cAMP level relative to CP-55940; assay type: functional, cell-based
T3 sequence (whole entry): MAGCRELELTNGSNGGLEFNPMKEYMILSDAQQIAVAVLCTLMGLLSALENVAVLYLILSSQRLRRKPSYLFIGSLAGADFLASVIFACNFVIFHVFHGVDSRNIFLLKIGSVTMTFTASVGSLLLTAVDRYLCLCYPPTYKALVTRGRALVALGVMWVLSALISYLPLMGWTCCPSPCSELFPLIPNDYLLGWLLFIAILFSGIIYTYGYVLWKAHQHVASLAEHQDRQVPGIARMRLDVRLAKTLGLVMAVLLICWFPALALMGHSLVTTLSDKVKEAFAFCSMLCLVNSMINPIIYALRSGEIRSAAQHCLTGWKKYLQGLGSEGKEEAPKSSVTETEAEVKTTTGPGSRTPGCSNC
How it was run: as §1, with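 “h. Emission at 665 nm gave concentration-response curves and EC50; Emax is expressed as a percentage of the reference agonist maximum.” for “h.”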

Cannabinoid receptor 2 [11] = target: T2, Cannabinoid receptor 2; experiment: Agonist activity at human recombinant CB2 receptor expressed in Sf9 cells by GTP-europium binding assay relative to CP-55940
How it was run: as §2, with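 “µg/well). Incubation was 45 min at room temperature, then filtration and washing, with fluorescence read at 615 nm.” for “µg/well).”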

Cannabinoid receptor 2 [12] = target: T2, Cannabinoid receptor 2; experiment: Agonist activity at human recombinant CB2 receptor expressed in CHO-K1 cells assessed as inhibition of forskolin-stimulated intracellular cAMP level relative to CP-55940; assay type: functional, cell-based
How it was run: as §1, with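 “h. Emission at 665 nm gave concentration-response curves and EC50; Emax is expressed as a percentage of the reference agonist maximum.” for “h.”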

Cannabinoid receptor 1 [13] = target: Cannabinoid receptor 1 (Rattus norvegicus, UniProt P20272); experiment: Agonist activity at rat recombinant CB1 receptor expressed in CHO-K1 cells assessed as inhibition of forskolin-stimulated intracellular cAMP level; assay type: functional, cell-based; how it was run: as §1
Cannabinoid receptor 1 (Rattus norvegicus, UniProt P20272), sequence (P20272 whole entry): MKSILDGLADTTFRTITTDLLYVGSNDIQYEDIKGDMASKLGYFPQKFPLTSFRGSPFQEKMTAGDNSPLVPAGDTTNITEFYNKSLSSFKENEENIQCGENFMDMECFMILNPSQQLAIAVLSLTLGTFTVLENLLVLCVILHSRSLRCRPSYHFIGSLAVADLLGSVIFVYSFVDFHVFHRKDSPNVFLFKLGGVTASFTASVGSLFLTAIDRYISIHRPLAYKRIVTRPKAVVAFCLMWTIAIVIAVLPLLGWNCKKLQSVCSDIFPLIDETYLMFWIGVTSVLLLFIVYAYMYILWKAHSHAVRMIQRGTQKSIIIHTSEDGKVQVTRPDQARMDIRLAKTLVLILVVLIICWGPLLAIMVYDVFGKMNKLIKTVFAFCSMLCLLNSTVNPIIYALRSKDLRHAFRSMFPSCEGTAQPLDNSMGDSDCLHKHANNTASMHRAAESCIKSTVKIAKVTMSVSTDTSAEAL

Cannabinoid receptor 2 [14] = target: T4, Cannabinoid receptor 2 (Rattus norvegicus, UniProt Q9QZN9); experiment: Agonist activity at rat recombinant CB2 receptor expressed in CHO-K1 cells assessed as inhibition of forskolin-stimulated intracellular cAMP level; assay type: functional, cell-based
T4 sequence (Q9QZN9 whole entry): T3 sequence (whole entry)
How it was run: as §1, with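 “h. Emission at 665 nm gave concentration-response curves and EC50; Emax is expressed as a percentage of the reference agonist maximum.” for “h.”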

Cannabinoid receptor 1 [15] = target: T1, Cannabinoid receptor 1; experiment: Agonist activity at human recombinant CB1 receptor expressed in Sf9 cells by GTP-europium binding assay relative to CP-55940
How it was run: as §2, with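 “µg/well). Incubation was 45 min at room temperature, then filtration and washing, with fluorescence read at 615 nm.” for “µg/well).”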

[16] = target: Cannabinoid receptor 1 (Rattus norvegicus) (UniProt P20272); experiment: Agonist activity at rat recombinant CB1 receptor expressed in CHO-K1 cells assessed as inhibition of forskolin-stimulated intracellular cAMP level relative to CP-55940; assay type: functional, cell-based
Cannabinoid receptor 1 (Rattus norvegicus), sequence (P20272 whole entry): as above
How it was run: as §1, with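 “h. Emission at 665 nm gave concentration-response curves and EC50; Emax is expressed as a percentage of the reference agonist maximum.” for “h.”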

Cannabinoid receptor 1 [17] = target: T1, Cannabinoid receptor 1; experiment: Agonist activity at human recombinant CB1 receptor expressed in CHO-K1 cells assessed as inhibition of forskolin-stimulated intracellular cAMP level relative to CP-55940; assay type: functional, cell-based
How it was run: as §1, with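 “h. Emission at 665 nm gave concentration-response curves and EC50; Emax is expressed as a percentage of the reference agonist maximum.” for “h.”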

[18] = Metabolic stability in rat liver microsomes; assay type: ADME, Microsome; details: read-out: Stability
[19] = Metabolic stability in human liver microsomes; assay type: ADME, Microsome; details: read-out: Stability
Rattus norvegicus [20] = experiment: as §3; assay type: ADME, organism-based, Plasma; parameters: dose 10 mg/kg, route oral; details: in vivo
Rattus norvegicus [21] = experiment: as §4; assay type: ADME, organism-based; details: in vivo
Rattus norvegicus [22] = experiment: Oral bioavailability in rat; assay type: ADME, organism-based; details: in vivo
Rattus norvegicus [23] = experiment: Clearance in rat at 0.5 mg/kg, iv; assay type: ADME, organism-based; parameters: dose 0.5 mg/kg, route intravenous; details: in vivo
Cannabinoid receptor 1 [24] = target: T1, Cannabinoid receptor 1; experiment: Binding affinity to CB1 receptor
Cannabinoid receptor 2 [25] = target: T2, Cannabinoid receptor 2; experiment: Binding affinity to CB2 receptor

T1 sequence (P21554 whole entry): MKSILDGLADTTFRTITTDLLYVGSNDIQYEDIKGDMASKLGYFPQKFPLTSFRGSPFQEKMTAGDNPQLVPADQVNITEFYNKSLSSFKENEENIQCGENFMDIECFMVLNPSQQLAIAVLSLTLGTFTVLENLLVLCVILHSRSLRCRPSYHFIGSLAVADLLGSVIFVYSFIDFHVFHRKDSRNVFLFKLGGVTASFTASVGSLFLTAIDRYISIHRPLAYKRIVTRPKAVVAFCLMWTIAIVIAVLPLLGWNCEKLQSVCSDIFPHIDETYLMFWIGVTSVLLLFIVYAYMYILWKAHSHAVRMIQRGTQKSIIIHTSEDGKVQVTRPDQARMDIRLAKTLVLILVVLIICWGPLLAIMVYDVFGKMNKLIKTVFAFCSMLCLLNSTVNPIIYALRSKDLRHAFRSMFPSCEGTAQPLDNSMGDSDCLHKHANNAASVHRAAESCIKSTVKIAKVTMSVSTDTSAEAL

Row | Structure (SMILES) | EC50 (Cannabinoid receptor 1 [1]) [nM] | solubility [2] [µg/mL] | EC50 (Cannabinoid receptor 1 [3]) [nM] | half-life [5] [min] | EC50 (Cannabinoid receptor 2 [7]) [nM] | Cmax [8] [ng/mL] | EC50 (Cannabinoid receptor 2 [9]) [nM] | Emax [10] [%] | Emax (Cannabinoid receptor 2 [11]) [%] | Emax (Cannabinoid receptor 2 [12]) [%] | EC50 (Cannabinoid receptor 1 [13]) [nM] | EC50 (Cannabinoid receptor 2 [14]) [nM] | Emax (Cannabinoid receptor 1 [15]) [%] | Emax [16] [%] | Emax (Cannabinoid receptor 1 [17]) [%] | microsomal CLint [18] [µL/min/mg] | microsomal CLint [19] [µL/min/mg] | other results
1 | N#Cc1cc(NC(=O)CCc2nc(-c3ccc(F)cc3Cl)no2)cnc1OCC(F)(F)F | > 1000 | 24 (≈ 51.1 µM) | > 10000 | 186 | 31 | 3400 | 14 | 100 | 110 | 97 | > 1000 | 3.1 | – | – | – | – | – | AUC [4]: 21000 ng·h/mL; bioavailability [6]: 36%
2 | Fc1ccc(-c2noc(CCCNc3cnc4ccc(OC(F)(F)F)cc4c3)n2)c(Cl)c1 | 850 | 49 (≈ 105 µM) | 1100 | – | 2.3 | – | 0.015 | 130 | 110 | 110 | 130 | 1.3 | 81 | 120 | 78 | – | – | –
3 | O=C(CCc1nc(-c2ccc(F)cc2Cl)no1)Nc1cnc2ccc(Cl)cc2c1 | 710 | – | 0.9 | – | 0.5 | – | 1400 | 97 | 110 | 99 | 130 | 11 | 82 | 99 | 57 | < 100 | < 100 | –
4 | O=C(CCc1nc(-c2ccc(F)cc2Cl)no1)Nc1cnc2ncc(Cl)cc2c1 | > 1000 | – | 2300 | – | 0.6 | – | 3.3 | 100 | 110 | 97 | 220 | 0.4 | 43 | 100 | 30 | < 100 | < 100 | –
5 | CCn1c2ccccc2c2cc(NC(=O)CCc3nc(-c4ccccc4F)no3)ccc21 | > 1000 | 2 (≈ 4.67 µM) | > 10000 | 96 | – | 100 | – | 91 | 100 | 93 | > 1000 | 33 | – | – | – | 198 | 274 | AUC (Rattus norvegicus [20]): 0.46 µg·h/mL; F (Rattus norvegicus [21]): 13%; F (Rattus norvegicus [22]): 13%; CL (Rattus norvegicus [23]): 1.2 L/h/kg
6 | O=C(CCc1nc(-c2ccc(F)cc2Cl)no1)Nc1nc2ccc(OC(F)(F)F)cc2s1 | > 1000 | – | 1900 | – | 6.5 | – | 3 | 98 | 120 | 99 | > 1000 | 6.9 | 36 | 21 | 36 | < 100 | < 100 | –
7 | O=C(CCc1nc(-c2ccc(F)cc2Cl)no1)Nc1ccc(C(F)(F)F)cc1Cl | – | – | > 10000 | 96 | – | 100 | 370 | – | 41 | – | – | – | – | – | – | – | – | AUC [4]: 460 ng·h/mL; bioavailability [6]: 13%
8 | Cc1ccc2c(=O)c(C(=O)NC3CCCCC3)cn(Cc3ccc(F)cc3)c2n1 | – | – | – | – | – | – | – | – | – | – | – | – | – | – | – | – | – | Ki (Cannabinoid receptor 1 [24]): 15 nM; Ki (Cannabinoid receptor 2 [25]): 5.5 nM
9 | Fc1ccc(-c2noc(CCCNc3cnc4ccc(Cl)cc4c3)n2)c(Cl)c1 | 560 | 87 (≈ 208 µM) | 220 | 306 | 2.2 | 8400 | 1.7 | 90 | 110 | 94 | 77 | 1.3 | 51 | 85 | 88 | – | – | AUC [4]: 43000 ng·h/mL; bioavailability [6]: < 100%
10 | O=C(CCc1nc(-c2ccc(F)cc2Cl)no1)Nc1nnc(N2CCCCC2)s1 | > 1000 | – | 211 | – | 0.8 | – | 1.2 | 98 | 98 | 98 | 220 | 1.1 | 47 | 87 | 38 | < 100 | < 100 | –
11 | CCn1c2ccccc2c2cc(NC(=O)CCc3nc(-c4ccc(F)cc4Cl)no3)ccc21 | > 1000 | – | 1200 | – | 0.6 | – | 1.8 | 98 | 98 | 100 | 330 | 0.4 | 65 | 79 | 20 | – | – | –
